# Data taken from ChEMBL document CHEMBL1122094, “Novel orally active inhibitors of passive cutaneous anaphylaxis in rats: N-[2-(4-pyridinyl)-4-pyrimidinyl]ureas and dialkyl [[[2-(4-pyridinyl)-4-pyrimidinyl]amino]methylene]malonates” (1982).
# Key:
# Rattus norvegicus [1] = species: Rattus norvegicus; experiment: Antiallergic potency against IgE-mediated passive cutaneous anaphylaxis (PCA) in rats; format: functional
# In short: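 Multiple-dose oral tests were run alongside aminophylline in female Sprague–Dawley rats (90–125 g). Bluing diameters were recorded 30 min after challenge, and activity was taken as the rightward shift of the antibody dose-response curve.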
# Rattus norvegicus [2] = species: Rattus norvegicus; experiment: Antiallergic activity against IgE-mediated passive cutaneous anaphylaxis (PCA) in rats; format: functional
# In short: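 Female Sprague–Dawley rats (90–125 g), fasted overnight, were sensitized with id injections of graded concentrations of IgE against egg albumin. Compound was given orally at 100 mg (base)/kg in 0.5% gum tragacanth to 4 rats, 1 h before challenge. Skin bluing diameters were read 30 min later, and the shift of the antibody dose-response curve to the right was expressed in multiples of antibody concentration.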
smiles,measurement,setting,value
CCNC(=O)Nc1ccnc(-c2cccnc2)n1,Potency,Rattus norvegicus [1],4.8
same,PCA shift,Rattus norvegicus [2],>10
CC(=O)C(=CNc1ccnc(-c2ccncc2)n1)C(C)=O,PCA shift,Rattus norvegicus [2],5.6
COC(=O)C(/C=N/c1ccnc(-c2cccnc2)n1)=C(\O)OC,Potency,Rattus norvegicus [1],2.9
same,PCA shift,Rattus norvegicus [2],>10
CCO/C(O)=C(\C=N\c1ccnc(-c2ccncc2)n1)C(C)=O,PCA shift,Rattus norvegicus [2],2.9
CCOC(=O)C(/C=N/c1ccnc(-c2cccnc2)n1)=C(\O)OCC,Potency,Rattus norvegicus [1],0.8
same,PCA shift,Rattus norvegicus [2],>10
CN(C(=O)NC(C)(C)C)c1ccnc(-c2ccncc2)n1,PCA shift,Rattus norvegicus [2],4
CC(C)(C)C(=O)Nc1ccnc(-c2ccncc2)n1,PCA shift,Rattus norvegicus [2],4.2
CC(C)CC(=O)Nc1ccnc(-c2ccncc2)n1,PCA shift,Rattus norvegicus [2],5
CCCCNC(=O)Nc1ccnc(-c2ccncc2)n1,Potency,Rattus norvegicus [1],2.4
same,PCA shift,Rattus norvegicus [2],>10
CC1(C)OC(=O)C(/C=N/c2ccnc(-c3ccncc3)n2)=C(O)O1,PCA shift,Rattus norvegicus [2],2.2
CN(C)c1ccnc(-c2ccncc2)n1,PCA shift,Rattus norvegicus [2],1.5
Cc1cc(O)nc(-c2ccncc2)n1,PCA shift,Rattus norvegicus [2],2.8
Cc1cnc(-c2ccncc2)nc1NC(=O)NC(C)(C)C,PCA shift,Rattus norvegicus [2],3.5
Nc1ccnc(-c2cc[n+]([O-])cc2)n1,PCA shift,Rattus norvegicus [2],3.8
CCNc1ccnc(-c2ccncc2)n1,PCA shift,Rattus norvegicus [2],8.4
NC(=O)Nc1ccnc(-c2ccncc2)n1,PCA shift,Rattus norvegicus [2],4.8
CCCCOC(=O)Nc1ccnc(-c2ccncc2)n1,PCA shift,Rattus norvegicus [2],3
Nc1ccnc(-c2cccnc2)n1,PCA shift,Rattus norvegicus [2],4.2
CCCNC(=O)Nc1ccnc(-c2ccncc2)n1,PCA shift,Rattus norvegicus [2],>10
CC(C)(C)NC(=O)Nc1ccnc(-c2ccccn2)n1,PCA shift,Rattus norvegicus [2],4.5
CC(=O)Nc1ccnc(-c2ccncc2)n1,PCA shift,Rattus norvegicus [2],1.7
CC(C)(C)NC(=O)Nc1ccnc(-c2cccnc2)n1,PCA shift,Rattus norvegicus [2],5.8
CCO/C(O)=C(C#N)\C=N\c1ccnc(-c2ccncc2)n1,PCA shift,Rattus norvegicus [2],9.4
CC(C)NC(=O)Nc1ccnc(-c2ccncc2)n1,Potency,Rattus norvegicus [1],2.4
same,PCA shift,Rattus norvegicus [2],>10
CC(C)(C)CC(=O)Nc1ccnc(-c2ccncc2)n1,PCA shift,Rattus norvegicus [2],2.2
CCO/C(O)=C(C#N)\C(C)=N\c1ccnc(-c2ccncc2)n1,PCA shift,Rattus norvegicus [2],5
CCCCNc1ccnc(-c2ccncc2)n1,PCA shift,Rattus norvegicus [2],7.6
CCNC(=O)Nc1ccnc(-c2ccncc2)n1,Potency,Rattus norvegicus [1],7
same,PCA shift,Rattus norvegicus [2],>10
CCCCNC(=O)Nc1ccnc(-c2cccnc2)n1,PCA shift,Rattus norvegicus [2],8.5
CCN(CC)C(=O)Nc1ccnc(-c2ccncc2)n1,PCA shift,Rattus norvegicus [2],8.9
CC(C)C(=O)Nc1ccnc(-c2ccncc2)n1,PCA shift,Rattus norvegicus [2],2.3
CC(C)NC(=O)Nc1ccnc(-c2cccnc2)n1,Potency,Rattus norvegicus [1],1.6
same,PCA shift,Rattus norvegicus [2],>10
CC(C)(C)NC(=O)Nc1ccnc(-c2cc[n+]([O-])cc2)n1,PCA shift,Rattus norvegicus [2],1.5
CC(C)(C)NC(=O)Nc1ccnc(-c2ccncc2)n1,Potency,Rattus norvegicus [1],3.9
same,PCA shift,Rattus norvegicus [2],>10
Nc1ccnc(-c2ccccn2)n1,PCA shift,Rattus norvegicus [2],2.5
CC(C)(C)Nc1ccnc(-c2ccncc2)n1,PCA shift,Rattus norvegicus [2],1.5
CC(C)(C)OC(=O)Nc1ccnc(-c2ccncc2)n1,PCA shift,Rattus norvegicus [2],1.6
CCN(CC)c1cc(C)nc(-c2ccncc2)n1.Cl.Cl,PCA shift,Rattus norvegicus [2],2.2
Cc1cc(N(C)C)nc(-c2ccncc2)n1.Cl.Cl,PCA shift,Rattus norvegicus [2],5
CCCCN(C(=O)NC(C)C)c1ccnc(-c2ccncc2)n1.CS(=O)(=O)O.CS(=O)(=O)O,PCA shift,Rattus norvegicus [2],4.2
CCC(CC)NC(=O)Nc1ccnc(-c2ccncc2)n1.CS(=O)(=O)O.CS(=O)(=O)O,PCA shift,Rattus norvegicus [2],6.4
CS(=O)(=O)O.CS(=O)(=O)O.Cc1cc(NN)nc(-c2ccncc2)n1,PCA shift,Rattus norvegicus [2],2
CC(C)NC(=O)Nc1ccnc(-c2cc[n+]([O-])cc2)n1.CS(=O)(=O)O.CS(=O)(=O)O,Potency,Rattus norvegicus [1],1.8
same,PCA shift,Rattus norvegicus [2],5.4
CCOC(=O)C(/C=N/c1ccnc(-c2ccccn2)n1)=C(\O)OCC.CS(=O)(=O)O,PCA shift,Rattus norvegicus [2],4.1
Cc1cc(N(CCO)CCO)nc(-c2ccncc2)n1,PCA shift,Rattus norvegicus [2],6.3
CNC(=O)Nc1ccnc(-c2ccncc2)n1,Potency,Rattus norvegicus [1],3.8
same,PCA shift,Rattus norvegicus [2],>10
CC(C)(CO)NC(=O)Nc1ccnc(-c2ccncc2)n1,Potency,Rattus norvegicus [1],1
same,PCA shift,Rattus norvegicus [2],>10
Nc1ccnc(-c2ccncc2)n1,PCA shift,Rattus norvegicus [2],8.6
CCOC(=O)C(/C=N/c1cc(C)nc(-c2ccncc2)n1)=C(/O)OCC,PCA shift,Rattus norvegicus [2],7.8
CCCCCC(=O)Nc1ccnc(-c2ccncc2)n1,PCA shift,Rattus norvegicus [2],7
CC(C)(C)CNC(=O)Nc1ccnc(-c2ccncc2)n1,PCA shift,Rattus norvegicus [2],2.2
CNc1ccnc(-c2ccncc2)n1,PCA shift,Rattus norvegicus [2],7.4
CCOC(=O)C(/C=N/c1ccnc(-c2ccncc2)n1)=C(\O)OCC,Potency,Rattus norvegicus [1],2.4
same,PCA shift,Rattus norvegicus [2],>10
CNc1cc(C)nc(-c2ccncc2)n1,PCA shift,Rattus norvegicus [2],4.9
Cc1cc(Cl)nc(-c2ccncc2)n1,PCA shift,Rattus norvegicus [2],1.4
COC(=O)C(/C=N/c1ccnc(-c2ccncc2)n1)=C(\O)OC,Potency,Rattus norvegicus [1],5.8
same,PCA shift,Rattus norvegicus [2],>10
CC(C)Nc1ccnc(-c2ccncc2)n1,PCA shift,Rattus norvegicus [2],9
Cc1cc(NC(=O)NC(C)(C)C)nc(-c2ccncc2)n1,PCA shift,Rattus norvegicus [2],3.2
CC(C)NC(=O)N(C)c1ccnc(-c2ccncc2)n1,PCA shift,Rattus norvegicus [2],>10
Cc1cc(N)nc(-c2ccncc2)n1,PCA shift,Rattus norvegicus [2],10.2
